Assay results of several laboratories.
Each line is one published result; the experiments were not run side by side.
Cell line: K562

SMILES	effect on	action	method	time	notes	IC50
CC(C)[C@H](N)C(=O)N1CCC[C@H]1B(O)O	cell growth or viability	–	ATP luminescence	48 h	–	> 60000 nM
CC(C)C[C@H](NC(=O)[C@H](Cc1ccccc1)NC(=O)c1cnccn1)B(O)O	cell growth or viability	–	ATP luminescence	–	–	5.6 nM
O=C1CCCCC1C1C2C=CC=CC1C(CCCCOC1CCCCO1)=C2 (centres unmarked)	cell growth or viability	–	flow cytometry	–	–	27 nM
COc1cc(C=NNc2ncnc3c2cnn3-c2ccccc2)ccc1O	cell growth or viability	–	XTT	72 h	–	3240 nM
CCCON(Cc1ccc(C(=O)NO)cc1)C(=O)Nc1ccccc1	cell growth or viability	–	ATP luminescence	72 h	–	1770 nM
COc1ccc(/C=C\c2cc(OC)c(OC)c(OC)c2)cc1O	cell growth or viability	–	–	–	–	5 nM
c1ccc(-c2n[nH]cc2-c2ccnc(-c3ccc(OCCn4ccnc4)cc3)c2)nc1	cell growth or viability	–	XTT	72 h	–	20000 nM
N#CCCC1=CC2C=CC=CC1C2C1CCCCC1=O (centres unmarked)	cell growth or viability	–	flow cytometry	–	–	57 nM
CC(=O)O[C@@H]1OC=C2[C@@H](OC(C)=O)C[C@H]3[C@]4(C)CC[C@H]5C(C)(C)CCC[C@]5(C)[C@H]4C[C@@H](O)[C@]3(C)[C@H]21	NF-κB activity	inhibitor	luciferase	–	TNF-stimulated	6000 nM
CC(C)(C)SCCCC1=CC2C=CC=CC1C2C1CCCCC1=O (centres unmarked)	cell growth or viability	–	flow cytometry	–	–	28 nM
CC(=O)O[C@H](C)C(=O)CCCCCCC(=O)Nc1ccccc1	cell growth or viability	–	thymidine uptake	–	–	> 100000 nM
CCCCCC/C=C1\CC2C=CC=CC1C2C1CCCCC1=O (centres unmarked)	cell growth or viability	–	flow cytometry	–	–	17 nM
CCCCc1ccc2[nH]c(NC(=O)OC)nc2c1	cell growth or viability	–	CCK-8	72 h	–	61.2 nM
CCOC(=O)CCC1=CC2C=CC=CC1C2C1CCCCC1=O (centres unmarked)	cell growth or viability	–	flow cytometry	–	–	21 nM
C#CCSc1nc(Sc2nnnn2-c2ccccc2)c2nnn(Cc3ccc(OC)cc3)c2n1	cell growth or viability	–	MTS	6 days	–	7240 nM
CN1c2ccccc2C(=O)N2[C@H](C(=O)Nc3ccc(/C=C/C(=O)NO)cc3)Cc3c([nH]c4ccccc34)[C@@H]12	cell growth or viability	–	–	–	–	1000 nM
O=C1NCCc2[nH]c(-c3ccncc3)cc21	cell growth or viability	–	–	–	–	> 10000 nM
